In ChEMBL document CHEMBL4513216, “Probing the Open Global Health Chemical Diversity Library for Multistage-Active Starting Points for Next-Generation Antimalarials” (ACS Infect Dis, 2020):

Assay: Toxicity liver stage against HepG2, at 10uM
Format: cell-based
Design: test concentration 10 uM, cell line HepG2-A16-CD81EGFP
Conditions: human, HepG2-A16-CD81EGFP cells; read-out: INHIBITION
How it was run: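 Uninfected HepG2-A16-CD81EGFP cells, 3 × 10^3 per well, 1536-well, plated on prespotted compound at 10 μM final, parasite-free screening media added to match infected plates; puromycin 10 μM positive, DMSO 0.5% negative; run in parallel with 48 h PbLuc assay at 37 °C, 5% CO2; viability by CellTiter-Glo luminescence, normalized to controls.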

SMILES | cytotoxicity at 10 µM [%]
c1cc(CNCCc2cn3ccccc3n2)c2c(c1)OCCCO2 | 15.2
COc1ccc(CN[C@@H]2CO[C@H](CNC(=O)N3CCOCC3)[C@H]2O)cc1 | -1.57
COC(=O)c1ccc2nc(CO[C@H]3CN(CC4CC4)C[C@H]3F)[nH]c2c1 | 2.52
CC(C)NC(=O)N1CCN2C(=O)OC[C@H]2C1 | 4.62
O=C(O)Cc1cnc(-c2c(Cl)cccc2Cl)s1 | 2.84
Cc1nn(C2CCS(=O)(=O)C2)c(O)c1Cc1ccccc1 (stereo unspecified) | -44.6
O=C(CN1C(=O)c2ccccc2C1=O)N1CCOC2(CCOCC2)C1 | -5.15
Cc1nc(N2CCCC2)nc2c1CN(C(=O)N(C)C)CC2 | 4.29
COCCC(=O)NCC1Cn2nnc(-c3cccc(F)c3)c2CO1 (stereo unspecified) | 0.0508
CCCN(CCC)c1ncc(S(=O)(=O)c2ccc(OC)cc2)c(N)n1 | 7.79
O=S(=O)(c1cnccc1N1CCN(CCO)CC1)N1CCOCC1 | -8.49
CC(=O)c1c(O)n(C)c2ccccc12 | 1.64
O=C(Cn1ccc2ccc(Br)cc21)NC[C@@H]1CCCN2CCCC[C@H]12 | 14.7
CN(C)c1nccc(N2CCO[C@H]3CN(CC4CCOCC4)C[C@H]32)n1 | -7.21
CSc1nc2ccsc2c(=O)n1CC(=O)N(C)c1ccccc1 | -5.57
Cc1ccc2cnn(CCC(=O)NCc3c(C)nn(C)c3C)c2c1 | -8.19
COc1ccccc1-c1cccc(C2CCCN(C3CCOCC3)C2)n1 (stereo unspecified) | 5.7
Cc1cc(C)c2nc(C)c(C(=O)N3CCC(CCN(C)C)CC3)cc2c1 | -4.91
Cc1cc(Cc2ccccc2F)cc(C2CCCNC2)n1 (stereo unspecified) | 0.00505

SMILES | cytotoxicity at 10 µM [%]
CC(NC(=O)NC1CCN(Cc2ccccn2)CC1)c1ccco1 (stereo unspecified) | 13.9
O=C(C[S+]([O-])Cc1csc(C2CCCC2)n1)NC1CCCC1 (stereo unspecified) | -38.2
CC(C)OCCS(=O)(=O)N1CCN(Cc2ccco2)CC1 | -11.3
CSCC(=O)N1CCOC(c2nc(C)n[nH]2)C1 (stereo unspecified) | 0.986
Cc1ccc(C(=O)NCC(O)c2ccc(Cl)s2)c(=O)[nH]1 (stereo unspecified) | -20.7
CCC(C)C(=O)N(Cc1ccccn1)C1CC1 (stereo unspecified) | -44.5
COCCCN(C)S(=O)(=O)c1ccc(Cl)cc1C#N | -38
CCN(CC)c1ccc(CNC(=O)c2cnc(C)cn2)cn1 | 6.21
CN(C)C(C)(C)CNCc1c[nH]nc1-c1cc2ccccc2o1 | -3.6
CC(C)n1c(C2CCCN(CC(=O)NC(N)=O)C2)nc2ccccc21 (stereo unspecified) | -7.9
Cc1cc(S(=O)(=O)N2CCCc3ccccc32)sc1C(=O)O | -13.5
CCSc1cc(C(=O)NCCc2nnc(-c3ccco3)[nH]2)ccn1 | 6.14
COC(=O)c1ccoc1CN(C)Cc1ccccc1 | 3.3
O=C(C1CCCCC1)N1CCC2(CC1)OCCO2 | 9.77
CCc1nnc2n1CCN(C(=O)c1ccc(C)c(S(N)(=O)=O)c1)C2 | -4.55
COc1cc(C(C)=O)ccc1SCC(=O)Nc1ccccn1 | 11.7
O=C(c1coc2ccccc12)N1CCS(=O)(=O)CC1 | 2.64
NC(=O)c1ccc(OCCC(=O)NC2CCc3c(F)cccc32)cc1 (stereo unspecified) | 2.02
CC(NCC1CCN(CCO)CC1)c1ccc(C(F)(F)F)cc1 (stereo unspecified) | -7.28

SMILES | cytotoxicity at 10 µM [%]
Cn1ccnc1COc1ccc(CSc2nnnn2C2CC2)cc1 | -0.146
CC(=O)N(C)c1nc(CN2CCN(Cc3nccn3C)CC2)cs1 | 8.82
Cc1ccc2c(c1)C(NCc1ncnn1C)CC2 (stereo unspecified) | 6.32
Cc1cnn(CCNCc2c(C)nn(CCO)c2C)c1 | 6.35
CC(C(=O)NCC1(c2c(F)cccc2F)CCCC1)S(C)(=O)=O (stereo unspecified) | 8.14
Cc1cc(C(=O)NCCN2CCC(C)CC2)nn1C(C)(C)C | 13.3
CCN1CCN(CCCNC(=O)c2cc3ccc(C)cc3nc2C)CC1 | 5.33
CCc1c(C)nc2ccccc2c1N1CCC(NC(C)=O)CC1 | 11.2
COc1ccnc(NC(=O)CSCc2cccnc2)c1 | -47.2
Cc1ncsc1C(=O)N(C)Cc1ccc(Br)o1 | -39.3
CCN(CC)C(=O)CN(C)Cc1nc2c(cnn2C)c(=O)[nH]1 | -0.958
O=S(=O)(c1ccccc1)N1CCCN(CCCn2ccnc2)CC1 | -9.17
O=C(NCCCn1ccnc1)N1CCCC1c1ccncc1 (stereo unspecified) | 25.4
Cc1ccc(OCC(=O)NCC(C)C)nc1 | -18.3
Cc1cccc(C(=O)N(C)Cc2cc(Br)cs2)n1 | -5.1
CS(=O)(=O)NCc1nnc2n1CCN(Cc1ccccn1)C2 | -75.5
CCOCC1CN(Cc2cnn(C)c2)Cc2ncn(C)c21 (stereo unspecified) | -79.2
CN(C)C(=O)COC1COC2(CCN(S(C)(=O)=O)CC2)C1 (stereo unspecified) | -1.08
